Columns and labels:
tissue or blood = assay type: functional, tissue-based; conditions: Homo sapiens
Jurkat = test: Inhibition of Calcium release in jurkat cells; assay type: functional, cell-based; conditions: Homo sapiens
Outline: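 Jurkat cells loaded with Fluo-3, washed in HBSS with 1 mM CaCl₂, 1 mM MgCl₂, 10 mM HEPES, 2 mM probenecid, 1% FBS, pH 7.4. Final 3 × 10⁵ cells/mL. Compound added for 15 min at room temperature, then anti-CD3 (clone X35, final 0.25 µg/mL). FLIPR fluorescence followed for 13 min. Peak minus baseline plotted against concentration gives EC₅₀. Mean of two or more experiments in duplicate ± SD.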

Homo sapiens = organism: Homo sapiens; test: Inhibition of IL-2 production in human whole blood; assay type: functional
[1] = target: Tyrosine-protein kinase Lck (Homo sapiens, UniProt P06239); test: Inhibition of p56 Lck tyrosine kinase
Sequence of Tyrosine-protein kinase Lck (P06239 whole entry): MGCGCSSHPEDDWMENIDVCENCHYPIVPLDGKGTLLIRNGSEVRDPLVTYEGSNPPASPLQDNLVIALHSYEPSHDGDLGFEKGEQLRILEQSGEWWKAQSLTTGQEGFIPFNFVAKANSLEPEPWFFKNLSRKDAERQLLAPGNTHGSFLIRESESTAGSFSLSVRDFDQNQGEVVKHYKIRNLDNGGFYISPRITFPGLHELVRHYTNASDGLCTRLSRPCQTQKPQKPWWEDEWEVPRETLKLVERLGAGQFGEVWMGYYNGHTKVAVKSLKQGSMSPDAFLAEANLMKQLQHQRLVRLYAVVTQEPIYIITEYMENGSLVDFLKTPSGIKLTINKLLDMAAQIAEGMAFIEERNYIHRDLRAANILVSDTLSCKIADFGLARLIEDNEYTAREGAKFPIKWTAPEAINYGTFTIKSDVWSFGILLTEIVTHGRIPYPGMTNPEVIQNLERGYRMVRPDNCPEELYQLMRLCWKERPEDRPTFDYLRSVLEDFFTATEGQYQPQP

Structure (SMILES) | EC50 (tissue or blood) [nM] | EC50 (Jurkat) [nM] | EC50 (Homo sapiens) [nM] | IC50 [1] [nM]
Cc1c(/C=C/CN2CCCC2)nc(O)c2c1ccc1nc(Nc3c(Cl)cccc3Cl)n(C)c12 | 150 | 5 | 300 | –
Cc1nc(O)c2c(ccc3nc(Nc4c(Cl)cccc4Cl)n(C)c32)c1CC(=O)N1CCCC1 | – | 270 | – | 740
Cc1nc(O)c2c(ccc3nc(Nc4c(Cl)cccc4Cl)n(C)c32)c1CCCN1CCOCC1 | – | 300 | – | 110
Cc1nc(O)c2c(ccc3nc(Nc4c(Cl)cccc4Cl)n(C)c32)c1CCC(=O)N1CCOCC1 | – | 270 | – | 120
Cc1c(/C=C/CO)nc(O)c2c1ccc1nc(Nc3c(Cl)cccc3Cl)n(C)c12 | – | 8 | 3000 | –
COC(=O)/C=C/c1nc(O)c2c(ccc3nc(Nc4c(Cl)cccc4Cl)n(C)c32)c1C | – | 70 | – | 86
COC(=O)c1c(C)nc(O)c2c1ccc1nc(Nc3c(Cl)cccc3Cl)n(C)c12 | – | 90 | – | 87
Cc1c(/C=C/CN)nc(O)c2c1ccc1nc(Nc3c(Cl)cccc3Cl)n(C)c12 | 920 | 21 | 3300 | 2
Cc1c(CO)nc(O)c2c1ccc1nc(Nc3c(Cl)cccc3Cl)n(C)c12 | – | 240 | – | 770
Cc1nc(O)c2c(ccc3[nH]c(Nc4c(Cl)cccc4Cl)nc32)c1C | – | 180 | – | 110
C=CC(O)c1nc(O)c2c(ccc3nc(Nc4c(Cl)cccc4Cl)n(C)c32)c1C (centres undefined) | – | 1300 | – | 570
CCc1nc(O)c2c(ccc3nc(Nc4c(Cl)cccc4Cl)n(C)c32)c1C | – | 80 | – | 780
Cc1nc(O)c2c(ccc3nc(Nc4c(Cl)cccc4Cl)n(C)c32)c1CCO | – | 90 | – | 27
CCNC/C=C/c1nc(O)c2c(ccc3nc(Nc4c(Cl)cccc4Cl)n(C)c32)c1C | – | 9 | – | 2
COc1ccc(CNCc2cc3c(C)c(C)nc(O)c3c3c2nc(Nc2c(Cl)cccc2Cl)n3C)cc1 | – | 500 | – | 180
Cc1nc(O)c2c(ccc3c2nc(Nc2c(Cl)cccc2Cl)n3C)c1C | – | – | – | > 2000
